Reference: ChEMBL document CHEMBL1125249, “Structure-affinity relationships of 12-sulfonyl derivatives of 5,8,8a,9,10,11,12,12a,13,13a-decahydro-6H-isoquino[2,1-g][1 ,6] naphthyridines at alpha-adrenoceptors” (J Med Chem, 1991)

Legend:
[1] = target: T1, Adrenergic receptor alpha-2 (Rattus norvegicus, UniProt P22086+P19328+P22909); assay: Binding affinity to alpha-2 adrenergic receptor determined by measurement of [3H]yohimbine displacement from rat cortical membrane
T1 sequence (P22086 whole entry): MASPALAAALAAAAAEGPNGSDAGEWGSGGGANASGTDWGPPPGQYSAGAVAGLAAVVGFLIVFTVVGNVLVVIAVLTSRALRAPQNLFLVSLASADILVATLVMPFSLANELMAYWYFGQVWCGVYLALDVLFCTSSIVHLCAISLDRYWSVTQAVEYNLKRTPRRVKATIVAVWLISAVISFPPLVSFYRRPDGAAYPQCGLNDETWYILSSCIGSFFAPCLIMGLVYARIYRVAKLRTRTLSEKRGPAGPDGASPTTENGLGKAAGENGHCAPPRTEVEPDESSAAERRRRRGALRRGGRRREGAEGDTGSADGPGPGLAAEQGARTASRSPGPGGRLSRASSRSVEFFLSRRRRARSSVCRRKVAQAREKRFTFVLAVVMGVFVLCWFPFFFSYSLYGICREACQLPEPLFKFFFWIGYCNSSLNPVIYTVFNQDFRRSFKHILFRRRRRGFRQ
T1 sequence (P19328 whole entry): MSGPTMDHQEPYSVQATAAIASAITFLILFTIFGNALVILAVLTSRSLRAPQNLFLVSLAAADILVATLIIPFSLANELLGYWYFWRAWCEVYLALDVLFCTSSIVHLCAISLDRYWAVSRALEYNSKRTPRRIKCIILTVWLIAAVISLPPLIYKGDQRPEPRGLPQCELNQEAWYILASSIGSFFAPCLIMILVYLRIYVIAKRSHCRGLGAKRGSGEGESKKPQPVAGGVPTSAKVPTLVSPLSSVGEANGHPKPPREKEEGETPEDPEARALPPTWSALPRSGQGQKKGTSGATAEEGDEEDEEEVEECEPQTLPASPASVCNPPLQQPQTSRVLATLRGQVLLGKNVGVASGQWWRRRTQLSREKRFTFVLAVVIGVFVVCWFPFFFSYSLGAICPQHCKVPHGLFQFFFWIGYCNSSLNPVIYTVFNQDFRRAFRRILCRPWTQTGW
T1 sequence (P22909 whole entry): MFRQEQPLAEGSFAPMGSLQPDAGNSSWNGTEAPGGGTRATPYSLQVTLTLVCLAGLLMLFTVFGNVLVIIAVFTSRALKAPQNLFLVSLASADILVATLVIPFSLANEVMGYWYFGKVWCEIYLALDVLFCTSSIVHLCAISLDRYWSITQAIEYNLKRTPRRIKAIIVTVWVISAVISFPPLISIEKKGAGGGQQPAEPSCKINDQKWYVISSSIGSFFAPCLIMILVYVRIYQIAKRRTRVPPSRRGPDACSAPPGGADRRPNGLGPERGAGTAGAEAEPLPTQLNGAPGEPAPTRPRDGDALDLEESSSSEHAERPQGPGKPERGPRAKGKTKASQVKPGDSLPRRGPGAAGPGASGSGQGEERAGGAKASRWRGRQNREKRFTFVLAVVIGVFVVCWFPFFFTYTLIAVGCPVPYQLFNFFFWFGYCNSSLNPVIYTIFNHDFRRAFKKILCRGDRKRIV

Cavia porcellus = species on record: Cavia porcellus; assay: In vitro reversal of inhibitory effect of UK - 14304 on the contractile response of guinea pig ileum to field stimulation.; format: functional, organism-based; settings: read-out: pA2 (converted)
Procedure, shortened: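 Ileum from female Dunkin-Hartley guinea pigs (250-300 g) held in Tyrode solution at 37 °C, gassed with O2, under 1 g tension. Field stimulation at 0.1 Hz (1-ms pulses, supramaximal voltage), with isometric contractions recorded. Cumulative UK-14304 curves were run, the second taken as control. Antagonist was then applied for 40 min before repeat agonist curves.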

[2] = target: T2, Adrenergic receptor alpha-2 (Rattus norvegicus) (UniProt P22086+P19328+P22909)
[3] = target: T3, Adrenergic receptor alpha-1 (Rattus norvegicus, UniProt P15823+P23944+P43140); assay: Binding affinity to alpha-1 adrenergic receptor determined by measurement of [3H]prazosin displacement from rat cortical membrane
T3 sequence (P15823 whole entry): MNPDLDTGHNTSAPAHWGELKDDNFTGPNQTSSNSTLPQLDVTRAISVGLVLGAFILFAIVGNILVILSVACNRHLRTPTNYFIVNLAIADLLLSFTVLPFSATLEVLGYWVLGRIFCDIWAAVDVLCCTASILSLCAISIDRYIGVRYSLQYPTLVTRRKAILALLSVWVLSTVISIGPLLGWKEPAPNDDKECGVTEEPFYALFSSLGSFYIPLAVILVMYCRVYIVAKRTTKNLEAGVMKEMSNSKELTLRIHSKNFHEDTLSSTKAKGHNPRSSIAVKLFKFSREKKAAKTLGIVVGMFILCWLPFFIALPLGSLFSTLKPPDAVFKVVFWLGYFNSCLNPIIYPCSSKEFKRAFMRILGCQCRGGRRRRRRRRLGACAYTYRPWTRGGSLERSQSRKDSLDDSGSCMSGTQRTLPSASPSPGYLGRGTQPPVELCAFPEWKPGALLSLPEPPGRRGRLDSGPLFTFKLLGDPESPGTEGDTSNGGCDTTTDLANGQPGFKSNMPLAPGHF
T3 sequence (P23944 whole entry): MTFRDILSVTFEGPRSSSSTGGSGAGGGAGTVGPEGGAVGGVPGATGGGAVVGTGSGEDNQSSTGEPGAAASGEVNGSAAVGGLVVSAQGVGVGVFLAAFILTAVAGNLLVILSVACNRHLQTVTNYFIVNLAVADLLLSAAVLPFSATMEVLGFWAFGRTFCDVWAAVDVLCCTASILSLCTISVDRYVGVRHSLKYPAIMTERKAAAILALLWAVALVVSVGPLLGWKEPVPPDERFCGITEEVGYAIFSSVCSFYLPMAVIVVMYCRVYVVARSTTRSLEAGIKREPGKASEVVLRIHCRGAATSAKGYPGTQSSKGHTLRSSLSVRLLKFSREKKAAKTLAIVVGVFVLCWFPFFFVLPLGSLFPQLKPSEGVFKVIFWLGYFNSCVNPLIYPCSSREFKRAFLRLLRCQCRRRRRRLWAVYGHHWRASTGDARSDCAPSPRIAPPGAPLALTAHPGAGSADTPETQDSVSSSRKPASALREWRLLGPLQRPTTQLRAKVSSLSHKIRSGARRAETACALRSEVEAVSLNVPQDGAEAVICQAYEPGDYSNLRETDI
T3 sequence (P43140 whole entry): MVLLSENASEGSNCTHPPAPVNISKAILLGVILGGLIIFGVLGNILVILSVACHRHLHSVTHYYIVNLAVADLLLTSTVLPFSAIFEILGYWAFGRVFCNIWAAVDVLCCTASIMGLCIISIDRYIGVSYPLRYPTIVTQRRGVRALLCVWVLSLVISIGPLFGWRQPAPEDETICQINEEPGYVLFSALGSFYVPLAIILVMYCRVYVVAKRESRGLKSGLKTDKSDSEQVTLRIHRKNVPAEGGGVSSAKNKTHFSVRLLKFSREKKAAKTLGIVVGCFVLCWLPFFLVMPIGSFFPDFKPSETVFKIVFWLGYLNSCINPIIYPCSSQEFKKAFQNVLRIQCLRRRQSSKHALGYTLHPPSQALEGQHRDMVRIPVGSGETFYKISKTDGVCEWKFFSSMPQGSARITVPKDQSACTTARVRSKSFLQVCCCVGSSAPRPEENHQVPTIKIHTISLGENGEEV
Procedure, shortened: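 Male Sprague-Dawley rat (150-200 g) cerebral cortex membranes, washed in 50 mM Tris-HCl/0.5 mM EDTA pH 7.4. 250 µg membrane protein incubated with 0.5 nM [3H]prazosin for 30 min at 25 °C in a 0.5 mL volume. Nonspecific binding defined by 10 µM phentolamine. IC50 estimated graphically; Ki calculated by Cheng-Prusoff.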

[4] = target: T2, Adrenergic receptor alpha-2 (Rattus norvegicus); remark: listed apart in the source

Row | SMILES | Log Ki [1] | Kb (Cavia porcellus) [nM] | ID50 [2] [mg/kg] | Log Ki [3] | ID50 [4] [mg/kg]
1 | CCS(=O)(=O)N1CCC[C@@H]2CN3CCc4ccccc4[C@@H]3C[C@@H]21 | -8.82 | 5.01 | 0.019 | -4.97 | 1.1
2 | CCCCS(=O)(=O)N1CCC[C@@H]2CN3CCc4ccccc4[C@@H]3C[C@@H]21 | -8.9 | 1.26 | 0.036 | -5.64 | 0.9
